According to ChEMBL document CHEMBL1123166, “Design and synthesis of 2-(arylamino)-4(3H)-quinazolinones as novel inhibitors of rat lens aldose reductase” (J Med Chem, 1986):

What was measured:
[1] = target: Aldo-keto reductase family 1 member B1 (Rattus norvegicus, UniProt P07943); assay: Compound was tested for its ability to inhibit crude aldose reductase obtained from rat lens
[2] = target: Aldo-keto reductase family 1 member B1 (Rattus norvegicus) (UniProt P07943); assay: Compound was tested for its ability to inhibit crude aldose reductase obtained from rat lens at 100 uM concentration
Method in brief: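 Crude enzyme prepared from rat lens. Reaction at pH 6.2 in 0.1 M phosphate buffer with 0.104 mM NADPH and 1.5 mM DL-glyceraldehyde as substrate. NADPH consumption followed at 340 nm against a blank lacking substrate. Percent inhibition from rate versus substrate-only control. IC50 from linear regression of log dose-response using at least three concentrations, three replicates each, for compounds exceeding 50% inhibition at 100 μM.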

Row | SMILES | IC50 [1] | inhibition [2]
1 | Cc1nc2ccccc2c(=O)n1-c1ccc(C(=O)O)cc1 | 214 µM | –
2 | COc1cc2nc(Nc3ccccc3)nc(O)c2cc1OC | – | 17.4%
3 | O=C(O)c1ccc(Nc2nc3ccccc3c(=O)[nH]2)cc1 | 50 µM | –
4 | COc1cc2nc(Nc3ccc(C(=O)O)cc3)[nH]c(=O)c2cc1OC | 34 µM | –
5 | O=c1[nH]c(Nc2ccc(O)cc2)nc2ccccc12 | 75 µM | –
6 | O=S(=O)(O)c1ccc(Nc2nc(O)c3ccccc3n2)cc1 | – | 42.6%
7 | COc1cc2nc(NCc3ccccc3)nc(O)c2cc1OC | – | 22.4%
8 | Oc1nc(Nc2ccccc2)nc2ccccc12 | – | 5.9%
9 | Oc1nc(NCc2ccccc2)nc2ccccc12 | – | 3.9%
10 | O=C(O)c1ccc(Nc2nc3ccccc3c(=O)[nH]2)cc1O | 57 µM | –
